High-throughput results deposited in PubChem by several laboratories.
Runt-CBFb FRET: Runt domain-CBFb interaction inhibition. Q01196+Q13951. Cerulean-Runt/Venus-CBFb FRET ratio 530/480, 1 h. inhibition, % at 20 µM. 220,000 tested, 0.46% active. AID 1496;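 active = inhibition over about 50% at 20 µM in the single-dose screen, limit read from the data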;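 also: 0% = DMSO wells and 100% = excess unlabeled CBFb competitor control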
Target sequence (Q01196 whole entry, looked up, the tested form may be a part): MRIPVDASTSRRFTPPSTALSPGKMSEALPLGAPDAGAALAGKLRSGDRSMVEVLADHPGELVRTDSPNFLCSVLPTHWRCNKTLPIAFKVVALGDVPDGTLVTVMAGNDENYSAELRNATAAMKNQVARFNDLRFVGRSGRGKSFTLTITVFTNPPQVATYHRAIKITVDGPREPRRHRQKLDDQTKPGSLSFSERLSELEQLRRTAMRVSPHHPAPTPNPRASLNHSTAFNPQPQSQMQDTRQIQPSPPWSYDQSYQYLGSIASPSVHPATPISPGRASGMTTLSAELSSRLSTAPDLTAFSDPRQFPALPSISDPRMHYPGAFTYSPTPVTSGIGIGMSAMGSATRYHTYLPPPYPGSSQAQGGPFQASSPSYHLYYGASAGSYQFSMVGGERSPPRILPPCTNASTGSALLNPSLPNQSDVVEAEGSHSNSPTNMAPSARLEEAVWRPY
Target sequence (Q13951 whole entry, looked up, the tested form may be a part): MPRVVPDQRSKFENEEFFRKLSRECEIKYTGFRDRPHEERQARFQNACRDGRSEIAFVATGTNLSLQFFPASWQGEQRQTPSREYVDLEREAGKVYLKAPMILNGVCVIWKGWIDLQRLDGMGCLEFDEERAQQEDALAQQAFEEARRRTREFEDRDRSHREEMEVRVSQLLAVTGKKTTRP
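Measured by: fluorescence energy transfer, 422 nm excitation, 530/480 nm emission; test system: Cerulean-tagged RUNX1 Runt domain (FRET donor) fusion protein; buffer or medium: Tris pH 7.5 buffer with BSA; compound: one dose, 20 µM compound, 1% DMSO; times: two 1 h room-temperature incubations shielded from light; benchmarks: unlabeled CBFb 5 µM, positive control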
VIM-2 inhibitor: blocks Pseudomonas aeruginosa VIM-2 metallo-beta-lactamase; purified VIM-2, nitrocefin hydrolysis, epi-absorbance fluorescence; inhibition, % at 5.6 µM; 290,000 tested, 0.89% active;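 active = inhibition above the mean of all tested compounds plus 3 SD, cutoff set per screening run, cut at about 7.5% in these data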;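 also: red hydrolysis product quenches plate fluorescence so inhibitors raise well fluorescence; 0% = enzyme with DMSO and 100% = DMSO without enzyme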
Runt-SMMHC FRET: Runt domain-CBFb-SMMHC interaction inhibition; Q01196+Q13951; Cerulean-Runt/Venus-CBFb-SMMHC FRET ratio 530/480, 1 h; inhibition, % at 20 µM; 220,000 tested, 0.74% active; AID 1434;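 active = mean inhibition across duplicate retests at 20 µM reaching about 50%, limit read from the data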;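 also: 0% = DMSO wells and 100% = wells with excess untagged CBFb-SMMHC; inhibitors lower the FRET ratio by blocking Runt binding to CBFb-SMMHC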
IMP-1 inhibitor: blocks Pseudomonas aeruginosa IMP-1 metallo-beta-lactamase | purified IMP-1, nitrocefin hydrolysis, epi-absorbance fluorescence | inhibition, % at 5.6 µM | 290,000 tested, 0.45% active | AID 1556;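 active = inhibition above the mean plus 3 SD of all compounds in the same screening run, cut at about 4.5% in these data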;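 also: 0% = IMP-1 with DMSO and 100% = DMSO wells lacking enzyme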
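Assay system: purified IMP-1; Quantity: IMP-1 0.2 nM before substrate addition; Medium: HEPES buffer pH 7.1 with ZnSO4 and Brij 35; Incubation: 15 min enzyme–compound preincubation, then 25 min nitrocefin reaction, 25 °C; Signal: fluorescence quenching readout, ex 480/em 530 nm; Controls: DMSO with and without IMP-1; Repeats: singlicate testing.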
RanGTP-Impb inh: inhibitors of RanGTP-importin-beta interaction, primary screen, biochemical, FRET, CFP-Ran, YFP-importin-beta, homogeneous | 300,000 tested, 1.1% active | cell-free CFP-Ran/YFP-importin-beta FRET ratio | AID 2216 | inhibition, % (test concentration not listed);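 active = more than half of the replicate wells show a fall in the fluorescence ratio signal beyond about 16%, limit read from the data, passing the limit was not always enough; inconclusive = exactly half of the replicate wells pass the set limit; inactive = fewer than half of replicates pass the limit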;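 also: 0% = DMSO wells and 100% = Ran loaded with GDP instead of GTP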
* = called active by the depositor. The list is not random: actives were taken first. Their share in the collection is about 2.6%.

Results for CC(C)CC1C(C#N)=C(N)SC(N)=C1C#N ?
Runt-CBFb FRET: 6; VIM-2 inhibitor: -2; Runt-SMMHC FRET: 8; IMP-1 inhibitor: -2; RanGTP-Impb inh: 41*

Results for CCOC(=O)N1CCc2c(sc3c2C(=O)NC(c2ccccc2)N3)C1 (stereo not drawn) ?
Runt-CBFb FRET: 11; VIM-2 inhibitor: -3; Runt-SMMHC FRET: 13; IMP-1 inhibitor: 4; RanGTP-Impb inh: 7

Results for O=C(O)c1ccc(C=C(c2nc3ccccc3s2)c2nc3ccccc3s2)cc1 ?
Runt-CBFb FRET: -6; VIM-2 inhibitor: 0; Runt-SMMHC FRET: -2; IMP-1 inhibitor: -2; RanGTP-Impb inh: -1

How did Clc1c(-c2ccccc2)nc2ccccn12 do in these assays?
VIM-2 inhibitor: 3; IMP-1 inhibitor: -2; RanGTP-Impb inh: -1

How did CNc1nc(-c2cccs2)cc(C(F)(F)F)c1C#N do in these assays?
Runt-CBFb FRET: 11; VIM-2 inhibitor: 0; Runt-SMMHC FRET: 88*; IMP-1 inhibitor: -2; RanGTP-Impb inh: 109*

How did CCc1c(C)c(C#N)c2nc3ccccc3n2c1NCCOC do in these assays?
VIM-2 inhibitor: 5; IMP-1 inhibitor: -2; RanGTP-Impb inh: inconclusive

Results for NS(=O)(=O)c1ccc(NC(=S)NNC(=O)c2ccc(Br)o2)cc1 ?
VIM-2 inhibitor: -7; IMP-1 inhibitor: 5.2*; RanGTP-Impb inh: -1

What do the screens show for `COC(C(=O)Nc1cccc([N+](=O)[O-])c1)c1ccccc1` (stereo not drawn)?
Runt-CBFb FRET: 1; VIM-2 inhibitor: -2; Runt-SMMHC FRET: -7; IMP-1 inhibitor: -1; RanGTP-Impb inh: 1

What do the screens show for `Cc1ccc(S(=O)(=O)C(C#N)c2nc3ccccc3nc2N2CCN(C)CC2)cc1` (stereo not drawn)?
Runt-CBFb FRET: 57*; VIM-2 inhibitor: -2; Runt-SMMHC FRET: 79*; IMP-1 inhibitor: -4; RanGTP-Impb inh: 64*

Results for Cc1cc(Nc2ccc(F)cc2)n2nc(C)nc2n1 ?
Runt-CBFb FRET: 2; VIM-2 inhibitor: 9.7*; Runt-SMMHC FRET: -2; IMP-1 inhibitor: 2; RanGTP-Impb inh: 0

How did COc1cccc(Oc2ncnc(N)c2[N+](=O)[O-])c1 do in these assays?
VIM-2 inhibitor: -2; IMP-1 inhibitor: -2; RanGTP-Impb inh: 2

What do the screens show for `CCOc1ccc(C(=O)n2cc(C(=O)OC)c3ccccc32)cc1`?
VIM-2 inhibitor: 0; IMP-1 inhibitor: -5; RanGTP-Impb inh: -2

How did O=C1NC(c2ccco2)Nc2sc3c(c21)CCN(Cc1ccccc1)C3 (stereo not drawn) do in these assays?
Runt-CBFb FRET: 49; VIM-2 inhibitor: -3; Runt-SMMHC FRET: 59*; IMP-1 inhibitor: -2

How did CC(CCc1ccc(O)cc1)NCCc1ccc(O)c(O)c1 (stereo not drawn) do in these assays?
RanGTP-Impb inh: 40.3*

Results for Cc1nc2sccn2c(=O)c1S(=O)(=O)NCC1CCN(Cc2ccccc2Cl)CC1 ?
VIM-2 inhibitor: 0; IMP-1 inhibitor: 1; RanGTP-Impb inh: -1

How did Cc1cccc([C@@H]2[C@@H]3C(=O)N(Cc4ccccc4)C(=O)[C@@H]3[C@]3(Cc4ccc(Cl)cc4)C(=O)N(c4ccc(Br)cc4)C(=O)N23)c1 do in these assays?
VIM-2 inhibitor: 1; IMP-1 inhibitor: -3; RanGTP-Impb inh: -2

How did COc1ccc(C(CNc2ncnc3sc(C)c(C)c23)N(C)C)cc1 (stereo not drawn) do in these assays?
VIM-2 inhibitor: 8.8*; IMP-1 inhibitor: 0; RanGTP-Impb inh: 2

How did CN1CCc2c(sc3c2C(=O)NC(c2cn(Cc4ccccc4)c4ccccc24)N3)C1 (stereo not drawn) do in these assays?
Runt-CBFb FRET: 63*; VIM-2 inhibitor: -1; Runt-SMMHC FRET: 70*; IMP-1 inhibitor: -2; RanGTP-Impb inh: 60*

How did COC(=O)CCc1c(C)c(C#N)c2nc3ccccc3n2c1N1CCCC1 do in these assays?
Runt-CBFb FRET: 13; VIM-2 inhibitor: 0; Runt-SMMHC FRET: 62; IMP-1 inhibitor: -3; RanGTP-Impb inh: 17*
